Active and inactive are the calls of the source. No cut-off for these calls is given here.
Tests used:
ACHN = experiment: Growth inhibition of human ACHN cells incubated for 48 hrs by sulforhodamine B assay; type: functional; conditions: for CC50: read-out: LC50 (the source's name)
Procedure, shortened: (§1)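 NCI 60-line screen. Cells in RPMI-1640 with 5% FBS and 2 mM L-glutamine, preincubated 24 h, then time-zero plates TCA-fixed. Compounds from DMSO stocks given at five final concentrations (100, 10, 1.0, 0.1, 0.01 µM) for 48 h at 37 °C, 5% CO2. Cells fixed with 10% TCA, SRB-stained, read at 515 nm. GI50 is the concentration giving 50% lower net protein increase versus control.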

OVCAR-8 = experiment: Growth inhibition of human OVCAR8 cells incubated for 48 hrs by sulforhodamine B assay; type: functional; conditions: OVCAR-8, 48 h
Procedure, shortened: (§2)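 Five-dose NCI SRB assay at 100, 10, 1.0, 0.1 and 0.01 μM for 48 h at 37 °C, 5% CO2. Medium was RPMI-1640 with 5% FBS and 2 mM glutamine. Time-zero plates were TCA-fixed at compound addition, A515 read after SRB staining. GI50 was solved from [(Ti−Tz)/(C−Tz)]×100 = 50. Values beyond the tested range are given as > or <.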

A549 = experiment: Growth inhibition of human A549/ATCC cells at 10 uM incubated for 48 hrs by sulforhodamine B assay; type: functional, cell-based
Procedure, shortened: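 NCI 60-cell-line screen at a single 10 µM dose. Cells in RPMI-1640 with 5% FBS and 2 mM L-glutamine, pre-incubated 24 h, then treated for 48 h at 37 °C. TCA fixation, sulforhodamine B staining, absorbance at 515 nm. Percentage growth calculated against time-zero and untreated controls.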

HOP-92 = experiment: Growth inhibition of human HOP92 cells incubated for 48 hrs by sulforhodamine B assay; type: functional; conditions: HOP-92, 48 h; procedure, shortened: as §2
MDA-MB-231 [1] = experiment: Growth inhibition of human MDA-MB-231 cells incubated for 48 hrs by sulforhodamine B assay; type: functional; conditions: MDA-MB-231, 48 h; for CC50: read-out: LC50 (the source's name); procedure, shortened: as §2
NCI-H322M [2] = experiment: Growth inhibition of human NCI-H322M cells at 10 uM incubated for 48 hrs by sulforhodamine B assay; type: functional, cell-based
Procedure, shortened: (§3)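 NCI 60-line panel, single 10 μM dose. Cells were grown in RPMI-1640 with 5% FBS and 2 mM L-glutamine and pre-incubated 24 h before compound addition (DMSO stock). Exposure was 48 h at 37 °C, 5% CO2. Cells were fixed with cold TCA (10% final), stained with 0.4% SRB, bound dye dissolved in 10 mM Tris base, A515 read. Growth was taken relative to time-zero and untreated control plates.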

NCI-H322M [3] = experiment: Growth inhibition of human NCI-H322M cells incubated for 48 hrs by sulforhodamine B assay; type: functional; conditions: for CC50: read-out: LC50 (the source's name); procedure, shortened: as §2
OVCAR-4 = experiment: Growth inhibition of human OVCAR4 cells incubated for 48 hrs by sulforhodamine B assay; type: functional; conditions: OVCAR-4, 48 h; procedure, shortened: as §2
SNB-19 = experiment: Growth inhibition of human SNB19 cells incubated for 48 hrs by sulforhodamine B assay; type: functional; conditions: SNB-19, 48 h; for CC50: read-out: LC50 (the source's name)
Procedure, shortened: (§4)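 NCI-60 panel cells grown in RPMI-1640 with 5% FBS and 2 mM L-glutamine, preincubated 24 h at 37 °C/5% CO2. Time-zero plates were TCA-fixed at compound addition. DMSO stocks were diluted in medium and tested at five final concentrations (100, 10, 1.0, 0.1, 0.01 µM) for 48 h. Cells were TCA-fixed, stained with SRB and read at 515 nm. GI50 = 50% lower net protein increase versus control.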

NCI-H23 = experiment: Growth inhibition of human NCI-H23 cells incubated for 48 hrs by sulforhodamine B assay; type: functional; conditions: NCI-H23, 48 h; for CC50: read-out: LC50 (the source's name); procedure, shortened: as §2
RPMI-8226 = experiment: Growth inhibition of human RPMI8226 cells incubated for 48 hrs by sulforhodamine B assay; type: functional; conditions: RPMI-8226, 48 h; for CC50: read-out: LC50 (the source's name); procedure, shortened: as §1
MDA-MB-468 = experiment: Growth inhibition of human MDA-MB-468 cells incubated for 48 hrs by sulforhodamine B assay; type: functional; conditions: MDA-MB-468, 48 h; for CC50: read-out: LC50 (the source's name); procedure, shortened: as §2
BT-549 = experiment: Growth inhibition of human BT549 cells incubated for 48 hrs by sulforhodamine B assay; type: functional; conditions: BT-549, 48 h; for CC50: read-out: LC50 (the source's name)
Procedure, shortened: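 NCI five-dose SRB assay (100, 10, 1.0, 0.1, 0.01 µM) with 48 h exposure in RPMI-1640 with 5% FBS and 2 mM L-glutamine. Cells fixed with TCA and stained with SRB, read at 515 nm. GI50 is the concentration where [(Ti−Tz)/(C−Tz)]×100 = 50.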

SK-MEL-28 = experiment: Growth inhibition of human SK-MEL-28 cells incubated for 48 hrs by sulforhodamine B assay; type: functional; conditions: SK-MEL-28, 48 h; for CC50: read-out: LC50 (the source's name); procedure, shortened: as §4
NCI/ADR-RES = experiment: Growth inhibition of human NCI/ADR-RES cells incubated for 48 hrs by sulforhodamine B assay; type: functional; conditions: for CC50: read-out: LC50 (the source's name); procedure, shortened: as §1
Hs-578T = experiment: Growth inhibition of human Hs578T cells incubated for 48 hrs by sulforhodamine B assay; type: functional; conditions: for CC50: read-out: LC50 (the source's name); procedure, shortened: as §2
UACC-257 = experiment: Growth inhibition of human UACC257 cells incubated for 48 hrs by sulforhodamine B assay; type: functional; conditions: UACC-257, 48 h; for CC50: read-out: LC50 (the source's name); procedure, shortened: as §4
SNB-75 = experiment: Growth inhibition of human SNB75 cells incubated for 48 hrs by sulforhodamine B assay; type: functional; conditions: SNB-75, 48 h; for CC50: read-out: LC50 (the source's name); procedure, shortened: as §1
HCC 2998 = experiment: Growth inhibition of human HCC2998 cells incubated for 48 hrs by sulforhodamine B assay; type: functional; conditions: HCC 2998, 48 h; for CC50: read-out: LC50 (the source's name); procedure, shortened: as §1
A498 = experiment: Growth inhibition of human A498 cells incubated for 48 hrs by sulforhodamine B assay; type: functional; conditions: A498, 48 h; for CC50: read-out: LC50 (the source's name); procedure, shortened: as §1
SF-295 = experiment: Growth inhibition of human SF295 cells incubated for 48 hrs by sulforhodamine B assay; type: functional; conditions: SF-295, 48 h; for CC50: read-out: LC50 (the source's name); procedure, shortened: as §2
IGROV-1 = experiment: Growth inhibition of human IGROV1 cells incubated for 48 hrs by sulforhodamine B assay; type: functional; conditions: IGROV-1, 48 h; for CC50: read-out: LC50 (the source's name); procedure, shortened: as §1
HL-60(TB) = experiment: Growth inhibition of human HL-60(TB) cells incubated for 48 hrs by sulforhodamine B assay; type: functional; conditions: HL-60, 48 h; for CC50: read-out: LC50 (the source's name); procedure, shortened: as §1
MDA-MB-231 [4] = experiment: Growth inhibition of human MDA-MB-231 cells at 10 uM incubated for 48 hrs by sulforhodamine B assay; type: functional, cell-based; procedure, shortened: as §3
OVCAR-3 = experiment: Growth inhibition of human OVCAR3 cells incubated for 48 hrs by sulforhodamine B assay; type: functional; conditions: OVCAR-3, 48 h; for CC50: read-out: LC50 (the source's name); procedure, shortened: as §2
HT-29 = experiment: Growth inhibition of human HT-29 cells incubated for 48 hrs by sulforhodamine B assay; type: functional; conditions: HT-29, 48 h; procedure, shortened: as §2
MDA-MB-435 = experiment: Growth inhibition of human MDA-MB-435 cells incubated for 48 hrs by sulforhodamine B assay; type: functional; conditions: MDA-MB-435, 48 h; for CC50: read-out: LC50 (the source's name); procedure, shortened: as §2

SMILES: COc1ccc(C(=O)/C=C/c2cccc(Nc3ccnc4cc(Cl)ccc34)c2)cc1
- GI50 (ACHN): 1730 nM
- CC50 (ACHN): > 100000 nM
- GI50 (OVCAR-8): 2260 nM
- LC50 (concentration causing 50% net cell kill) (OVCAR-8): > 100000 nM
- growth inhibition (GI) (A549): Active
- GI50 (HOP-92): 1090 nM
- LC50 (concentration giving 50% net cell kill) (HOP-92): > 100000 nM
- GI50 (MDA-MB-231 [1]): 1910 nM
- CC50 (MDA-MB-231 [1]): > 100000 nM
- growth inhibition (GI) (NCI-H322M [2]): Active
- GI50 (NCI-H322M [3]): 2690 nM
- CC50 (NCI-H322M [3]): > 100000 nM
- GI50 (OVCAR-4): 1000 nM
- GI50 (SNB-19): 2260 nM
- CC50 (SNB-19): > 100000 nM
- GI50 (NCI-H23): 1490 nM
- CC50 (NCI-H23): > 100000 nM
- GI50 (RPMI-8226): 570 nM
- CC50 (RPMI-8226): > 100000 nM
- GI50 (MDA-MB-468): 580 nM
- CC50 (MDA-MB-468): > 100000 nM
- GI50 (BT-549): 1870 nM
- CC50 (BT-549): > 100000 nM
- GI50 (SK-MEL-28): 1870 nM
- CC50 (SK-MEL-28): > 100000 nM
- GI50 (NCI/ADR-RES): 1160 nM
- CC50 (NCI/ADR-RES): > 100000 nM
- GI50 (Hs-578T): 3180 nM
- CC50 (Hs-578T): > 100000 nM
- GI50 (UACC-257): 2070 nM
- CC50 (UACC-257): > 100000 nM
- GI50 (SNB-75): 1510 nM
- CC50 (SNB-75): > 100000 nM
- CC50 (HCC 2998): > 100000 nM
- GI50 (A498): 3000 nM
- CC50 (A498): > 100000 nM
- GI50 (SF-295): 690 nM
- CC50 (SF-295): > 100000 nM
- GI50 (IGROV-1): 1440 nM
- CC50 (IGROV-1): > 100000 nM
- GI50 (HL-60(TB)): 2980 nM
- CC50 (HL-60(TB)): > 100000 nM
- growth inhibition (GI) (MDA-MB-231 [4]): Active
- GI50 (OVCAR-3): 1690 nM
- CC50 (OVCAR-3): > 100000 nM
- GI50 (HT-29): 1640 nM
- LC50 (HT-29): > 100000 nM
- GI50 (MDA-MB-435): 2130 nM
- CC50 (MDA-MB-435): > 100000 nM

SMILES: O=CN1N=C(c2ccc(Cl)cc2)CC1c1cccc(Nc2ccnc3cc(Cl)ccc23)c1 (stereo not given)
- GI50 (ACHN): 2640 nM
- CC50 (ACHN): > 100000 nM
- GI50 (OVCAR-8): 1920 nM
- LC50 (concentration causing 50% net cell kill) (OVCAR-8): > 100000 nM
- growth inhibition (GI) (A549): Active
- GI50 (HOP-92): 1450 nM
- LC50 (concentration giving 50% net cell kill) (HOP-92): > 100000 nM
- GI50 (MDA-MB-231 [1]): 2740 nM
- CC50 (MDA-MB-231 [1]): > 100000 nM
- growth inhibition (GI) (NCI-H322M [2]): Active
- GI50 (NCI-H322M [3]): 5520 nM
- CC50 (NCI-H322M [3]): > 100000 nM
- GI50 (OVCAR-4): 640 nM
- CC50 (OVCAR-4; read-out: LC50 (the source's name)): 79800 nM
- GI50 (SNB-19): 4190 nM
- CC50 (SNB-19): > 100000 nM
- GI50 (NCI-H23): 1070 nM
- CC50 (NCI-H23): > 100000 nM
- GI50 (RPMI-8226): 610 nM
- CC50 (RPMI-8226): > 100000 nM
- GI50 (MDA-MB-468): 280 nM
- CC50 (MDA-MB-468): > 100000 nM
- GI50 (BT-549): 1780 nM
- CC50 (BT-549): > 100000 nM
- GI50 (SK-MEL-28): 3150 nM
- CC50 (SK-MEL-28): > 100000 nM
- GI50 (NCI/ADR-RES): 780 nM
- CC50 (NCI/ADR-RES): > 100000 nM
- GI50 (Hs-578T): 3230 nM
- CC50 (Hs-578T): > 100000 nM
- GI50 (UACC-257): 1470 nM
- CC50 (UACC-257): > 100000 nM
- GI50 (SNB-75): 1700 nM
- CC50 (SNB-75): > 100000 nM
- GI50 (HCC 2998): 3120 nM
- CC50 (HCC 2998): > 100000 nM
- GI50 (A498): 980 nM
- CC50 (A498): > 100000 nM
- GI50 (SF-295): 500 nM
- CC50 (SF-295): > 100000 nM
- GI50 (IGROV-1): 1440 nM
- CC50 (IGROV-1): > 100000 nM
- GI50 (HL-60(TB)): 1270 nM
- CC50 (HL-60(TB)): > 100000 nM
- growth inhibition (GI) (MDA-MB-231 [4]): Active
- GI50 (OVCAR-3): 1100 nM
- CC50 (OVCAR-3): 83300 nM
- GI50 (HT-29): 1280 nM
- LC50 (HT-29): 56400 nM
- GI50 (MDA-MB-435): 380 nM
- CC50 (MDA-MB-435): > 100000 nM

Source: ChEMBL document CHEMBL4038284, “Synthesis of novel quinoline-based 4,5-dihydro-1H-pyrazoles as potential anticancer, antifungal, antibacterial and antiprotozoal agents” (Eur J Med Chem, 2017)
